Reference: ChEMBL document CHEMBL1147076, “Antitumor activity of MLN8054, an orally active small-molecule inhibitor of Aurora A kinase” (Proc Natl Acad Sci U S A, 2007)
Calls of active or inactive are those of the source. The rule behind the calls is not given here.

Experiments:
[1] = biological target: Dual specificity protein kinase CLK3 (Homo sapiens) (UniProt P49761); assay: Activity of human CLK3 kinase at 1 uM
[2] = biological target: Ephrin type-A receptor 1 (Homo sapiens) (UniProt P21709); assay: Activity of human EphA1 kinase at 1 uM
Summary of the method: (§1)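 Single-point kinase profiling: each kinase in a 226-kinase panel tested with compound at 1 μM and ATP at 10 μM in every assay, run by an external screening service.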

PC-3 [3] = assay: Cell cycle arrest in human PC3 cells by accumulation at >4N phase at 4 uM after 48 hrs by flow cytometry relative to control; format: functional
[4] = biological target: Hepatocyte growth factor receptor (Homo sapiens) (UniProt P08581); assay: Activity of human Met kinase at 1 uM; summary of the method: as §1
[5] = biological target: Tyrosine-protein kinase Lyn (Mus musculus) (UniProt P25911); assay: Activity of mouse Lyn kinase at 1 uM
Summary of the method: (§2)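 Single-point screen in a 226-kinase panel run by an outside service. Test compound at 1 μM with ATP at 10 μM in every assay. Other assay conditions are not given.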

[6] = biological target: Angiopoietin-1 receptor (Homo sapiens) (UniProt Q02763); assay: Activity of human Tie2 kinase at 1 uM; summary of the method: as §2
PC-3 [7] = assay: Cell cycle arrest in human PC3 cells by accumulation at G2/M phase at 4 uM after 24 hrs by flow cytometry relative to control; format: functional
Summary of the method: (§3)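 DNA content profiles by flow cytometry of PC-3 prostate tumor cells exposed to drug diluted in DMSO for 24 or 48 h. Phase distribution was compared with DMSO-treated control cells.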

[8] = biological target: Serine/threonine-protein kinase Nek7 (Homo sapiens) (UniProt Q8TDX7); assay: Activity of human NEK7 kinase at 1 uM; summary of the method: as §2
PC-3 [9] = assay: Induction of apoptosis in human PC3 cells assessed as PARP cleavage at 4 uM after 24 hrs by Western blot method; format: functional, cell-based
[10] = biological target: Tyrosine-protein kinase SYK (Homo sapiens) (UniProt P43405); assay: Activity of human Syk kinase at 1 uM; summary of the method: as §2
PC-3 [11] = assay: Cell cycle arrest in human PC3 cells by accumulation at G1 phase at 1 uM after 48 hrs by flow cytometry relative to control; format: functional; summary of the method: as §3
Homo sapiens = species: Homo sapiens; assay: Activity of human CK2 kinase at 1 uM
[12] = biological target: PAS domain-containing serine/threonine-protein kinase (Homo sapiens) (UniProt Q96RG2); assay: Activity of human PASK kinase at 1 uM; summary of the method: as §1
[13] = biological target: Vascular endothelial growth factor receptor 3 (Homo sapiens) (UniProt P35916); assay: Activity of human Flt4 kinase at 1 uM; summary of the method: as §1
[14] = biological target: Calcium/calmodulin-dependent protein kinase type II subunit gamma (Homo sapiens) (UniProt Q13555); assay: Activity of human CaMK2gamma kinase at 1 uM; summary of the method: as §1
PC-3 [15] = assay: Increase in mitotis in human PC3 cells assessed as mitotic cell count after 24 hrs; format: functional
Summary of the method: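 Cultured cells were exposed to drug for 24 h and stained with MPM2 (mitotic marker) and Hoechst. Cells were imaged on a high-content imaging system, and the percentage of Hoechst-stained cells positive for MPM2 was calculated.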

[16] = biological target: Tyrosine-protein kinase Yes (Homo sapiens) (UniProt P07947); assay: Inhibition of Yes kinase at 1 uM
Summary of the method: (§4)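 Single-point screen within a 226-kinase panel, with compound at 1 μM and ATP at 10 μM in all assays.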

[17] = biological target: Serine/threonine-protein kinase BRSK1 (Homo sapiens) (UniProt Q8TDC3); assay: Activity of human BrSK1 kinase at 1 uM
Sequence of Serine/threonine-protein kinase BRSK1 (Homo sapiens) (Q8TDC3 whole entry): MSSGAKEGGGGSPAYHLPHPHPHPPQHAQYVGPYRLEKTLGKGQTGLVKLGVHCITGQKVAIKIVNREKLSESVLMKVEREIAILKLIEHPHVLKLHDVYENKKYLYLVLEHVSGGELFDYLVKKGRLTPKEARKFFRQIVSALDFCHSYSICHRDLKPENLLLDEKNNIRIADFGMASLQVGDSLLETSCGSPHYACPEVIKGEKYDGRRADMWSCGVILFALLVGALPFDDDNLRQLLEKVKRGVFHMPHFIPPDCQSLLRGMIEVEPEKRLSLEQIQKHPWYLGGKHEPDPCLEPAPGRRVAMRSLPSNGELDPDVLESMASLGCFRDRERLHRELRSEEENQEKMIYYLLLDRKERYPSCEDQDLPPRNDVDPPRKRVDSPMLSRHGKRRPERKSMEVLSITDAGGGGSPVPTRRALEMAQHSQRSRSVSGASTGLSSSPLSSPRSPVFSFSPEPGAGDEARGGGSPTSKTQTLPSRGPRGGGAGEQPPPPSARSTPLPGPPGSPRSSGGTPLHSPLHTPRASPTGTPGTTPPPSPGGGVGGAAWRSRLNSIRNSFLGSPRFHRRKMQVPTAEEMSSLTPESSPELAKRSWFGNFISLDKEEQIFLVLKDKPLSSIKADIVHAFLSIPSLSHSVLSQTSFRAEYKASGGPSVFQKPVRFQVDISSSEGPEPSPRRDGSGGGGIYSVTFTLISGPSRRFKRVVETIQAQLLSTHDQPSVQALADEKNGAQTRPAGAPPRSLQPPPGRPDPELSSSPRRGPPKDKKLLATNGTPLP

[18] = biological target: Tyrosine-protein kinase receptor UFO (Homo sapiens) (UniProt P30530); assay: Inhibition of Axl kinase at 1 uM; summary of the method: as §4
Sequence of Tyrosine-protein kinase receptor UFO (Homo sapiens) (P30530 whole entry): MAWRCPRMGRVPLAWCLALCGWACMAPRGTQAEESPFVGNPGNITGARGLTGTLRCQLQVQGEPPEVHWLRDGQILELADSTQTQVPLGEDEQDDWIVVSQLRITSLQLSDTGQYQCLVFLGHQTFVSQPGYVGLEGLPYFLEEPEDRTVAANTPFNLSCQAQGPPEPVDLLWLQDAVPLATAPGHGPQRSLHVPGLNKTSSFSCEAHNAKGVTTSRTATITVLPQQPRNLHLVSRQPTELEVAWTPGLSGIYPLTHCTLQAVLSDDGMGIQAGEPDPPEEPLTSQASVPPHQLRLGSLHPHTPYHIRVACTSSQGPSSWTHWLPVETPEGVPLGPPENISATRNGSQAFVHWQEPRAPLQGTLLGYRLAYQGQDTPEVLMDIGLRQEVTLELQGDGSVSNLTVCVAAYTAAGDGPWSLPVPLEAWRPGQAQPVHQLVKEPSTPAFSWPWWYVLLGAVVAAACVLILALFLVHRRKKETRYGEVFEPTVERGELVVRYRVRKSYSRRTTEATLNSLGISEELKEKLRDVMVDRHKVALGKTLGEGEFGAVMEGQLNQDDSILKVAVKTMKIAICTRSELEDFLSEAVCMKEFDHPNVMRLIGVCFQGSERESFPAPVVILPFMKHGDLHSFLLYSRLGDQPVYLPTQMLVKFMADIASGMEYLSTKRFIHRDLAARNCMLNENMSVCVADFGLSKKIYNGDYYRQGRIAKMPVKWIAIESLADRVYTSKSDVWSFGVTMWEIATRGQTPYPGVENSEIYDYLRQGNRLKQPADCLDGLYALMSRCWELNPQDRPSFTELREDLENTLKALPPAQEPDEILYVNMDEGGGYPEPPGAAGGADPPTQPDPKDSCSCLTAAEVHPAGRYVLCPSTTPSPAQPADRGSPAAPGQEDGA

[19] = biological target: Serine/threonine-protein kinase pim-2 (Homo sapiens) (UniProt Q9P1W9); assay: Activity of human Pim2 kinase at 1 uM; summary of the method: as §2
[20] = biological target: Tyrosine-protein kinase receptor UFO (Homo sapiens) (UniProt P30530); assay: Activity of human Axl kinase at 1 uM; summary of the method: as §1
[21] = biological target: Glycogen synthase kinase-3 alpha (Homo sapiens) (UniProt P49840); assay: Activity of human GSK3-alpha kinase at 1 uM
[22] = biological target: Serine/threonine-protein kinase MARK1 (Homo sapiens) (UniProt Q9P0L2); assay: Activity of human MARK1 kinase at 1 uM; summary of the method: as §1
[23] = biological target: Tyrosine-protein kinase Fgr (Homo sapiens) (UniProt P09769); assay: Activity of human FGR kinase at 1 uM; summary of the method: as §1
Sequence of Tyrosine-protein kinase Fgr (Homo sapiens) (P09769 2-529 limits assumed): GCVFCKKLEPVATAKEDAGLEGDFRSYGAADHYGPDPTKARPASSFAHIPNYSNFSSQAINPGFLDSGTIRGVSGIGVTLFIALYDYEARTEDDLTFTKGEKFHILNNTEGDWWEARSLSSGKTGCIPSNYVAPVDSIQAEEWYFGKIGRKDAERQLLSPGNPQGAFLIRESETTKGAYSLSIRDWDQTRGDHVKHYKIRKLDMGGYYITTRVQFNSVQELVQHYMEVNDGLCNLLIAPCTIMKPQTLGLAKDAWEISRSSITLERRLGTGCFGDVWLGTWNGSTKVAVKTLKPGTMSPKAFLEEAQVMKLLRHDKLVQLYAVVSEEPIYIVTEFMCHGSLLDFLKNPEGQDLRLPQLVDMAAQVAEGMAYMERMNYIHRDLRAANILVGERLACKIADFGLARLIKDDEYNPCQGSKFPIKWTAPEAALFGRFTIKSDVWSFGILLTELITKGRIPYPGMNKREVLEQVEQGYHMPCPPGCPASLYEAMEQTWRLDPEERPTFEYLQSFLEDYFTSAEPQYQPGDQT

[24] = biological target: Serine/threonine-protein kinase Nek2 (Homo sapiens) (UniProt P51955); assay: Activity of human NEK2 kinase at 1 uM
PC-3 [25] = assay: Cell cycle arrest in human PC3 cells by accumulation at >4N phase at 4 uM after 24 hrs by flow cytometry relative to control; format: functional
[26] = biological target: Mitogen-activated protein kinase 14 (Homo sapiens) (UniProt Q16539); assay: Activity of human SAPK2a kinase at 1 uM
Summary of the method: (§5)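 Single-concentration screen across a 226-kinase panel run by an outside provider; test compound at 1 μM with 10 μM ATP in every assay. Other conditions not detailed.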

[27] = biological target: SRSF protein kinase 3 (Homo sapiens) (UniProt Q9UPE1); assay: Activity of human MSSK1 kinase at 1 uM
[28] = Plasma concentration in human HCT116 cells xenografted in mouse at 30 mg/kg, po after 8 hrs; format: ADME, organism-based, HCT-116; set-up: dose 30 mg/kg, route oral
NCI-H460 = assay: Antiproliferative activity against human H460 cells after 96 hrs by BrdU cell proliferation ELISA; format: functional, cell-based; details: NCI-H460, 96 h
Summary of the method: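 BrdU incorporation proliferation assay on cultured human tumor lines; IC50 values derived from growth inhibition.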

SK-OV-3 = assay: Antiproliferative activity against human SKOV3 cells after 96 hrs by BrdU cell proliferation ELISA; format: functional, cell-based; details: SK-OV-3, 96 h
[29] = biological target: Rho-associated protein kinase 2 (Homo sapiens) (UniProt O75116); assay: Activity of human ROCK2 kinase at 1 uM; summary of the method: as §2
[30] = Inhibition of PKC by radioactive flashplate assay
[31] = biological target: Ephrin type-B receptor 3 (Homo sapiens) (UniProt P54753); assay: Activity of human EphB3 kinase at 1 uM
[32] = biological target: Ephrin type-B receptor 2 (Homo sapiens) (UniProt P29323); assay: Activity of human EphB2 kinase at 1 uM; summary of the method: as §1
Sequence of Ephrin type-B receptor 2 (Homo sapiens) (P29323 whole entry): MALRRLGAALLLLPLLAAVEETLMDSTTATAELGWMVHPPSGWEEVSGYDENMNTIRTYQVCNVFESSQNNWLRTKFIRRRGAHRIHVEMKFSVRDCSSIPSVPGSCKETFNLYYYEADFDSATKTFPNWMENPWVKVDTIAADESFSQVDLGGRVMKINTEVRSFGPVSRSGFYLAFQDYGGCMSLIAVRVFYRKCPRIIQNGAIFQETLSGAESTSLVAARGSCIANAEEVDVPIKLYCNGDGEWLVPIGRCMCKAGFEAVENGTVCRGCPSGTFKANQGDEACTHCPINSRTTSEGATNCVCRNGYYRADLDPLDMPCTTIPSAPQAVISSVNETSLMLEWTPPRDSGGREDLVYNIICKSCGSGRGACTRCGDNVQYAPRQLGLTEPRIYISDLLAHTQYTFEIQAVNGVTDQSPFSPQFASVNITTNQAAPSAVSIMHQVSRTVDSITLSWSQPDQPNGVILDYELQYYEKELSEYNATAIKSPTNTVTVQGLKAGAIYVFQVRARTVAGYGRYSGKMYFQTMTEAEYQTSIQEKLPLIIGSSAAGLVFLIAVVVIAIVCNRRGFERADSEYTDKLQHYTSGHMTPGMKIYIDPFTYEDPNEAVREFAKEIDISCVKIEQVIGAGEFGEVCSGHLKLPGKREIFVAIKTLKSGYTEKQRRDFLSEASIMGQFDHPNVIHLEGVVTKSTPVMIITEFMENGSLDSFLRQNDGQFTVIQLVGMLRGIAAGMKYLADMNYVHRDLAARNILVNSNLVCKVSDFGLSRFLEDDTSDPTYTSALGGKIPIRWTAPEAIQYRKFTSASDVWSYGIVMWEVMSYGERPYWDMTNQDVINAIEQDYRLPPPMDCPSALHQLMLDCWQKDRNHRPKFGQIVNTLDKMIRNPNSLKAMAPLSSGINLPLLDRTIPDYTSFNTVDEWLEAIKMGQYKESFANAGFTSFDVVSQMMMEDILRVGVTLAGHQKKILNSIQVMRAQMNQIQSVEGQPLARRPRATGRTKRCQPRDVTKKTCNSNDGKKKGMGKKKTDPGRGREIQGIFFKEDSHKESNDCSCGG

[33] = biological target: Misshapen-like kinase 1 (Homo sapiens) (UniProt Q8N4C8); assay: Activity of human MINK kinase at 1 uM
Sequence of Misshapen-like kinase 1 (Homo sapiens) (Q8N4C8 whole entry, looked up): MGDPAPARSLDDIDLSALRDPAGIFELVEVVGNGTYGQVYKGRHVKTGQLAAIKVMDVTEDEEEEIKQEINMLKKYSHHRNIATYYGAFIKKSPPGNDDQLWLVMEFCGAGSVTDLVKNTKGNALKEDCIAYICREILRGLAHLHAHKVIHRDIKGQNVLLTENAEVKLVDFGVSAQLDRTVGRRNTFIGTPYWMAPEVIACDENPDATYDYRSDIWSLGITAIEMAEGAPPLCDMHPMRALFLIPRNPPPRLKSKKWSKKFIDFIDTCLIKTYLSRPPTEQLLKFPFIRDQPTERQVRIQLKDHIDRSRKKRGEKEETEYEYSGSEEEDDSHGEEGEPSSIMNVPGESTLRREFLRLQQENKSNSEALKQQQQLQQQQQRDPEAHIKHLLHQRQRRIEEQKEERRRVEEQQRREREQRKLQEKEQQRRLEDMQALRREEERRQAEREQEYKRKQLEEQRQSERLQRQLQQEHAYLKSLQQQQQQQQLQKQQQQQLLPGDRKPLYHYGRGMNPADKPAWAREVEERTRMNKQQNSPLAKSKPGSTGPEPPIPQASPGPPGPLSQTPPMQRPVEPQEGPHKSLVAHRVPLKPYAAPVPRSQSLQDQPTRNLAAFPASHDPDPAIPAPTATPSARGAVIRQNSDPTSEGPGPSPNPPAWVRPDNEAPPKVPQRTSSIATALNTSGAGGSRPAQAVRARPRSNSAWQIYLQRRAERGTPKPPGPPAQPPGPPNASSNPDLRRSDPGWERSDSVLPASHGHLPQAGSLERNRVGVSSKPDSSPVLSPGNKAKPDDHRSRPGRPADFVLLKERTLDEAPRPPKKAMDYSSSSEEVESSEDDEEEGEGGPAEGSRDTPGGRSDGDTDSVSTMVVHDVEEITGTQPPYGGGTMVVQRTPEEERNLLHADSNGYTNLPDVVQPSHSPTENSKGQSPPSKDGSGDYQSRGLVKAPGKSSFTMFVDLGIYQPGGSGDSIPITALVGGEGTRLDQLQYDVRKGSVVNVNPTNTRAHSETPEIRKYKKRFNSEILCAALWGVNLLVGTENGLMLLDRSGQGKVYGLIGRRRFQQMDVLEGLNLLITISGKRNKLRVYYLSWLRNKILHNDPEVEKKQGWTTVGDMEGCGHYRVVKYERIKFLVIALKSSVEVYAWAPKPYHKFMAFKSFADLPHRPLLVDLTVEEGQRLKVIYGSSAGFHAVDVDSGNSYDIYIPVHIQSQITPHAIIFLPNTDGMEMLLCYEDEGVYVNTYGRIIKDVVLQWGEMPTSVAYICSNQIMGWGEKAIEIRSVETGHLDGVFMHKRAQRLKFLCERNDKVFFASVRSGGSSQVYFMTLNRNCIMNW

[34] = biological target: Serine/threonine-protein kinase N2 (Homo sapiens) (UniProt Q16513); assay: Activity of human PRK2 kinase at 1 uM; summary of the method: as §2
[35] = biological target: Interleukin-1 receptor-associated kinase 4 (Homo sapiens) (UniProt Q9NWZ3); assay: Activity of human IRAK4 kinase at 1 uM
Sequence of Interleukin-1 receptor-associated kinase 4 (Homo sapiens) (Q9NWZ3 whole entry): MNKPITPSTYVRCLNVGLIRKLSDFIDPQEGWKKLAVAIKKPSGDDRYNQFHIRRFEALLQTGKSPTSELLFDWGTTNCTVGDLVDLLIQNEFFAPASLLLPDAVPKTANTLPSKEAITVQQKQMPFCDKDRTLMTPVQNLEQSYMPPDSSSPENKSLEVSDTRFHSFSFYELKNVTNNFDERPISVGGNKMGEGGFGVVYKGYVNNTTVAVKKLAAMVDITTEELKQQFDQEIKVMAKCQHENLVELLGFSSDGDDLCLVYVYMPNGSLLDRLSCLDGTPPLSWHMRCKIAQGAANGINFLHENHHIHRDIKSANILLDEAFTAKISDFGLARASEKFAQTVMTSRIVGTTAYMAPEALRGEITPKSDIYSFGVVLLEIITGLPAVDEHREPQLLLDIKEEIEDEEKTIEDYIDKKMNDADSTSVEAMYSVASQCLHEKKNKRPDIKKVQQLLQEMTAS

[36] = biological target: BDNF/NT-3 growth factors receptor (Homo sapiens) (UniProt Q16620); assay: Activity of human TrkB kinase at 1 uM; summary of the method: as §5
[37] = biological target: Serine/threonine-protein kinase 17A (Homo sapiens) (UniProt Q9UEE5); assay: Activity of human DRAK1 kinase at 1 uM; summary of the method: as §1

SMILES: O=C(O)c1ccc(Nc2ncc3c(n2)-c2ccc(Cl)cc2C(c2c(F)cccc2F)=NC3)cc1 [MLN-8054]
- Activity [1]: 81%
- Activity [2]: 29%
- Activity (PC-3 [3]): 21.4%
- Activity [4]: 140%
- Activity [5]: 52%
- Activity [6]: 51%
- Activity (PC-3 [7]): 58.8%
- Activity [8]: 99%
- Activity (PC-3 [9]): Active
- Activity [10]: 99%
- Activity (PC-3 [11]): 23%
- Activity (Homo sapiens): 108%
- Activity [12]: 114%
- Activity [13]: 6%
- Activity [14]: 112%
- Activity (PC-3 [15]): 12%
- inhibition [16]: 80%
- Activity [17]: 92%
- inhibition [18]: 59%
- Activity [19]: 101%
- Activity [20]: 41%
- Activity [21]: 110%
- Activity [22]: 106%
- Activity [23]: 36%
- Activity [24]: 110%
- Activity (PC-3 [25]): 5%
- Activity [26]: 105%
- Activity [27]: 100%
- concentration at 8 h [28]: 7.4 µM
- IC50 (NCI-H460): 110 nM
- IC50 (SK-OV-3): 530 nM
- Activity [29]: 100%
- IC50 [30]: > 100000 nM
- Activity [31]: 95%
- Activity [32]: 69%
- Activity [33]: 104%
- Activity [34]: 90%
- Activity [35]: 97%
- Activity [36]: 112%
- Activity [37]: 60%
